# Screening data: PubChem BioAssay, several laboratories
# RAM network inh = yeast RAM network inhibition. hit rate 1.8% among 190,000. S. cerevisiae dse1pr::URA3 reporter, 5-FOA growth OD615, 2 d; analog-sensitive cbk1-as2 kinase mutant strain. inhibition, % at 50 µM;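 active = inhibition above a set limit, 3 SD over mean compound inhibition, cut at about 8.4% in these data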;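 note: 0% = DMSO-only wells with no growth and 100% = 10 µM 1-NA-PP1 full growth; inhibition rescues growth on 5-FOA so higher OD means more RAM inhibition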
# Yeast growth inh = chemicals that inhibit yeast BB579 growth in restrictive medium (lifespan-shortening candidates); AID 804; hit rate 0.51% among 140,000; inhibition, % at 10 µM; S. cerevisiae BB579 growth, OD615, 48 h;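 active = inhibition above a set limit, 3 SD over the mean compound inhibition, cut at about 44% in these data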
#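 controls = amphotericin B 10 µg/mL, positive | assay system = DeaD yeast strain BB579 | schedule = 48 h compound exposure at 30 °C after 4 h preincubation | detection = OD615 turbidity measurement | medium = restrictive CSMM-D medium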
# Yeast lifespan up = yeast lifespan extension. S. cerevisiae growth with nicotinamide, OD615; deaD strain in restrictive glucose medium. inhibition of the nicotinamide effect, % at 10 µM. hit rate 0.68% among 130,000;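 active = inhibition above a set limit, placed 3 SD over the median of all compounds, cut at about 26% in these data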;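 note: 0% = nicotinamide-treated wells and 100% = cells grown without nicotinamide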
#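 Assay system: DeaD-strain S. cerevisiae. Medium: CSMM-D glucose medium, restrictive. Reagent: nicotinamide, 1.5 mM, co-present with compound. Compound: 10 µM single point, 0.25% DMSO. Schedule: culture preincubation 4 h, compound exposure 48 h, both 30 °C. Detection: absorbance at 615 nm.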
# Measles CPE = protection of cells from measles virus. Measles virus-infected cells, CPE protection, absorbance. protection (pct of control), % at 4 µM. hit rate 1.5% among 140,000; in the data active = protection mostly above about 24%, no sharp cut-off; inactive = mostly below about 26%
# The depositor's hits bear a star; / = not tested or not shown. Only some compounds are listed: those with a hit (about 3.8% of all), similar ones and a draw of the others.
SMILES,RAM network inh,Yeast growth inh,Yeast lifespan up,Measles CPE
CCOC(=O)c1cc2c(ccn2C)n1Cc1ccc(C#N)cc1,10.4*,/,/,/
CC(=O)NCCn1c(SCc2cc(=O)n3cc(Cl)ccc3n2)nc2ccccc2c1=O,10.9*,-27.6,-8.8,2.3
O=C(O)/C=C/C(=O)Nc1ccccc1C(=O)OCC(=O)c1ccc2c(c1)OCCO2,0.9,/,/,/
CCOC(=O)C1=C(C)Nc2nc(SCC)nn2C1c1ccc(OC)cc1 (stereo not drawn),3.3,-30.1,-6.5,4.3
Cc1cc(S(=O)(=O)Nc2ccc3ccccc3c2)c(C)s1,9.2*,22.7,-7.1,1.5
CS(=O)(=O)Nc1cccc(C(=O)CC2(O)C(=O)Nc3ccc(Br)cc32)c1 (stereo not drawn),0.3,2.1,-3.5,34.5*
N#Cc1ccc(NC(=O)COC(=O)CSc2nnc(-c3ccc(Cl)cc3)o2)cc1,2.0,-34.9,-5.5,17.9
Cc1cc(C(=O)N/N=C/C=C/c2cccc([N+](=O)[O-])c2)n[nH]1,1.0,/,/,/
Cc1ccc(NC(=O)c2cn(-c3cccc(C)n3)cn2)cc1,4.7,-58.4,-18.4,4.2
CC1CCCCC1NC1=NCCCS1 (stereo not drawn),1.3,/,/,/
COc1ccc(-c2[nH]ncc2/C=C(/C#N)C(=O)NC2CCCCC2)cc1,2.4,-60.1,-6.8,15.2
COc1ccc(N2CCN(C(=O)CC34CC5CC(CC(C5)C3)C4)CC2)c([N+](=O)[O-])c1,10.0*,-31.8,1.2,4.1
C#CCOCCOCCOCCNc1nc(N2CCOCC2)nc(N2CCN(C(=O)[C@H](CCC(=O)O)n3cc(C(N)Cc4ccc(O)cc4)nn3)CC2)n1 (stereo partly drawn),0.6,/,/,/
CCc1ccc(NC(=O)N(CCOC)C2CCN(C(C)=O)CC2)cc1,1.5,19.6,-8.7,64.8*
O=[N+]([O-])c1ccc(/C=N/Nc2nc(N3CCCCC3)nc(N3CCCCC3)n2)cc1,1.8,/,/,/
O=C(/C=C/c1ccccc1)N/C(=C/c1ccccc1)C(=O)N1CCCCC1,0.3,-10.6,-4.4,47.3*
COC(=O)c1ccccc1NC(=O)c1ccc(COc2ccc(C)c(C)c2)o1,10.2*,-25.7,-23.0,-0.1
Cc1ccc(Oc2cc(NC(=O)CCCn3nc([N+](=O)[O-])cc3C)cc([N+](=O)[O-])c2)cc1,9.5*,-41.3,0.5,5.2
N#CC(C#N)C(c1ccsc1)c1c(-c2ccccc2)[nH][nH]c1=O (stereo not drawn),1.6,-62.1,40.4*,3.4
O=C(O)CC/C(=C\c1ccc(N2CCOCC2)c([N+](=O)[O-])c1)c1nc2ccccc2s1,2.5,/,/,/
Cc1ccc(-c2[nH]nc(N)c2N=Nc2cccc(Cl)c2C)cc1,5.1,-40.7,-8.6,3.7
CC1(C(=O)OCC(=O)c2c[nH]c3ccccc23)CC1(Cl)Cl (stereo not drawn),-1.6,-44.3,-23.2,19.5
COc1ccc(C(=O)C(OC(=O)c2ccccc2Cl)c2ccccc2)cc1 (stereo not drawn),10.7*,-37.4,3.5,6.1
COc1ccc(-c2c(C)nn(-c3ccccc3)c2N)cc1OC,1.4,-11.6,/,4.5
O=C(NC1CC1)c1cc2c(F)cccc2s1,-0.4,/,/,/
SMILES,RAM network inh,Yeast growth inh,Yeast lifespan up,Measles CPE
Cc1cccc(Cn2ncc(Cl)c(Cl)c2=O)c1,2.5,49.2*,-18.5,16.9
CCOc1ccc(OCC(=O)Nc2ccc(OC)cc2[N+](=O)[O-])cc1,3.9,/,/,/
O=C(NCc1ccccc1)c1ccc(S(=O)(=O)N2CCCC2)cc1,0.8,-17.2,2.0,45.5
CC(=O)n1cc([C@H]2C=C(C(=O)NCc3ccccc3)O[C@@H](OCCCCO)C2)c2ccccc21,8.8*,/,/,/
Cc1cc(C)cc(NC(=O)C(=S)NCc2ccccc2)c1,1.5,/,/,/
COc1ccccc1N(CN1CCCC1=O)C(=O)c1c(F)cccc1F,1.8,-22.4,103.3*,20.7
COn1c(SCc2cccc(Cl)c2)nc2ccccc2c1=O,4.7,2.0,20.7,2.8
O=C(CSc1ccccc1)Nc1nccs1,1.5,/,/,/
O=C(CN(c1ccccc1F)S(=O)(=O)c1ccccc1)NC1CCCCCC1,10.6*,-28.1,-4.1,23.8
CCCCCCCNC(=O)C1CC(=O)N(C)C(=Nc2ccc(OC)cc2)S1 (stereo not drawn),9.3*,-27.5,10.2,2.1
CCc1ccc(/C=C/C(=O)C2C(=O)c3ccccc3C2=O)cc1,9.1*,-8.7,28.2,3.7
CCCSc1cc(NCCOC(C)=O)c([N+](=O)[O-])c2nonc12,3.5,-1.6,1.1,9.8
Cc1ccc(C)n1-c1ccc(-c2ccnc(N)n2)cc1,1.6,/,/,/
CCN(c1ccccc1)S(=O)(=O)c1ccc(F)cc1,-0.4,-13.7,-11.7,18.6
